Measured values reported in ChEMBL document CHEMBL1926530, “Novel pyrazolo[1,5-a]pyridines as p110α-selective PI3 kinase inhibitors: Exploring the benzenesulfonohydrazide SAR” (Bioorg Med Chem, 2012).
pIC50: −log10 of the molar value.

Experiments:
[1] = molecular target: Phosphatidylinositol 4,5-bisphosphate 3-kinase catalytic subunit beta isoform (Homo sapiens, UniProt P42338); experiment: Inhibition of recombinant PI3K p110beta using L-alpha-phosphatidylinositol as substrate and [gamma33P]ATP after 60 mins by thin layer chromatographic technique
Procedure, shortened: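 In-house recombinant enzyme (0.1 µg) with L-α-phosphatidylinositol in 40 mM Tris-HCl pH 7.4, 200 mM NaCl, 1 mM EDTA; DMSO 1% final. Started with 5 mM MgCl₂, 100 µM ATP plus [γ-³³P]ATP; 1 h at room temperature, stopped with 1 M HCl. Lipids extracted, separated by TLC, phosphorimaged. Nine inhibitor concentrations; two experiments, IC50 averaged.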

[2] = molecular target: Phosphatidylinositol 4,5-bisphosphate 3-kinase catalytic subunit alpha isoform (Homo sapiens, UniProt P42336, E545K); experiment: Inhibition of recombinant PI3K p110alpha E545K mutant using L-alpha-phosphatidylinositol as substrate and [gamma33P]ATP after 60 mins by thin layer chromatographic technique
Sequence of Phosphatidylinositol 4,5-bisphosphate 3-kinase catalytic subunit alpha isoform (Homo sapiens, UniProt P42336, E545K) (P42336 whole entry E545K, canonical isoform): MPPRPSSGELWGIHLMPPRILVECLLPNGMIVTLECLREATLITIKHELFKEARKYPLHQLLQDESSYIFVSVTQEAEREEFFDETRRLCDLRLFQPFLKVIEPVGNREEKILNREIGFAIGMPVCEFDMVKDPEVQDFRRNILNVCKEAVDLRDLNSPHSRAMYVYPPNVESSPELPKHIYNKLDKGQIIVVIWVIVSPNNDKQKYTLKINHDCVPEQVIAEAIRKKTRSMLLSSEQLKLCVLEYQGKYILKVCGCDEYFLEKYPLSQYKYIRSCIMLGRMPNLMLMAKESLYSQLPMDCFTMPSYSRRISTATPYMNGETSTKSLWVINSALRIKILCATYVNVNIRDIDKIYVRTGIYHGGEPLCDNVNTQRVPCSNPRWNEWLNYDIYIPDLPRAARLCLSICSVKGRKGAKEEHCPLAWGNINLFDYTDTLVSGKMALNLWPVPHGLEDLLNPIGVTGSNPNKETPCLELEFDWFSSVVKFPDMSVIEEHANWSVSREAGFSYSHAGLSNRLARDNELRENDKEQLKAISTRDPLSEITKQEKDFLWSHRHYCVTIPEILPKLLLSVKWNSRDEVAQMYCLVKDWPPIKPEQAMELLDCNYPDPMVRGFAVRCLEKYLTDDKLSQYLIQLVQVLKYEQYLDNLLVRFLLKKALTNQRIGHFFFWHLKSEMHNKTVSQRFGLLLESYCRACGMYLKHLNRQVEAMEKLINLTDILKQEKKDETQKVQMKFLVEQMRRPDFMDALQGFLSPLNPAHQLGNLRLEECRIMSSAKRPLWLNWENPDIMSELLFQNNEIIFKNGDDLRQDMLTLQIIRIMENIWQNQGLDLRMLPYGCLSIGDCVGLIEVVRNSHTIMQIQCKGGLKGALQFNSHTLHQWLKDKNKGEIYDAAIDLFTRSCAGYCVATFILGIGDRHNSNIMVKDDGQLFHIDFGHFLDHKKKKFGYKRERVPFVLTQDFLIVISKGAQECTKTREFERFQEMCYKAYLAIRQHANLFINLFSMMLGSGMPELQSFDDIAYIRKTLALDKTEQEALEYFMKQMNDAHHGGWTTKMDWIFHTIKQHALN

[3] = molecular target: Dual specificity mitogen-activated protein kinase kinase 1 (Homo sapiens) (UniProt Q02750); experiment: Inhibition of MKK1 assessed as residual activity at 1 uM
[4] = molecular target: Mitogen-activated protein kinase 14 (Homo sapiens) (UniProt Q16539); experiment: Inhibition of p38alpha assessed as residual activity at 10 uM
Sequence of Mitogen-activated protein kinase 14 (Homo sapiens) (Q16539 whole entry): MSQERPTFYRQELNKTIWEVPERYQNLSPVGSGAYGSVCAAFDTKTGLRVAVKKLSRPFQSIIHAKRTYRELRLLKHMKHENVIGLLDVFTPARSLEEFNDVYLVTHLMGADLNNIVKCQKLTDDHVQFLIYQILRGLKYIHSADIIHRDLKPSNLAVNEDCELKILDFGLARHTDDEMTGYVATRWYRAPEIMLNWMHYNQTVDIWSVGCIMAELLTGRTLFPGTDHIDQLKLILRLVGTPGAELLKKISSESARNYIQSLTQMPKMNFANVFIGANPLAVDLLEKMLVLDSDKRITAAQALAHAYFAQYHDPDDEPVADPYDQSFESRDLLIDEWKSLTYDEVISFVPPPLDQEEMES

[5] = molecular target: Ribosomal protein S6 kinase alpha-1 (Homo sapiens) (UniProt Q15418); experiment: Inhibition of RSK1 assessed as residual activity at 10 uM
Sequence of Ribosomal protein S6 kinase alpha-1 (Homo sapiens) (Q15418 whole entry): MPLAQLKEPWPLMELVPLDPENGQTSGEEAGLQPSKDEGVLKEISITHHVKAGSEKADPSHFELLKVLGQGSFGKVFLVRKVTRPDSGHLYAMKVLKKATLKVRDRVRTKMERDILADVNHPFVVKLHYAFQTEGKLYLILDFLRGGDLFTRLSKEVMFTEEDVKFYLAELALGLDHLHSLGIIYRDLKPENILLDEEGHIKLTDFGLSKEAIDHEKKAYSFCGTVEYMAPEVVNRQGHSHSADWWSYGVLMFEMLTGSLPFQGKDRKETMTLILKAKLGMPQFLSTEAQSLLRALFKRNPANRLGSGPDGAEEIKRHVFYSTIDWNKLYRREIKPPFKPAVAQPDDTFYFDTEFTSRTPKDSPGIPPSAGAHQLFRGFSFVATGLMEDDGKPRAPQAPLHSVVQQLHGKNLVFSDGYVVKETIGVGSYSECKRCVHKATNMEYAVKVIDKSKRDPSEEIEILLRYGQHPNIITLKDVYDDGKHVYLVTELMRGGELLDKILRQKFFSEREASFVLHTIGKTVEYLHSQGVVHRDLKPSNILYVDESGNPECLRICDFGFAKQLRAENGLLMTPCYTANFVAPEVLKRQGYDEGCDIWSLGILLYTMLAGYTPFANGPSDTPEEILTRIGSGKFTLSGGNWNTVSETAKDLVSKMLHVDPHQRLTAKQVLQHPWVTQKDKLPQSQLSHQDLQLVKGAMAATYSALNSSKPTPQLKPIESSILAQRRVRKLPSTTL

[6] = Inhibition of PKA assessed as residual activity at 1 uM
[7] = Inhibition of PKA assessed as residual activity at 10 uM
[8] = molecular target: Insulin receptor (Homo sapiens) (UniProt P06213); experiment: Inhibition of IR assessed as residual activity at 1 uM
Sequence of Insulin receptor (Homo sapiens) (P06213 28-758 limits assumed): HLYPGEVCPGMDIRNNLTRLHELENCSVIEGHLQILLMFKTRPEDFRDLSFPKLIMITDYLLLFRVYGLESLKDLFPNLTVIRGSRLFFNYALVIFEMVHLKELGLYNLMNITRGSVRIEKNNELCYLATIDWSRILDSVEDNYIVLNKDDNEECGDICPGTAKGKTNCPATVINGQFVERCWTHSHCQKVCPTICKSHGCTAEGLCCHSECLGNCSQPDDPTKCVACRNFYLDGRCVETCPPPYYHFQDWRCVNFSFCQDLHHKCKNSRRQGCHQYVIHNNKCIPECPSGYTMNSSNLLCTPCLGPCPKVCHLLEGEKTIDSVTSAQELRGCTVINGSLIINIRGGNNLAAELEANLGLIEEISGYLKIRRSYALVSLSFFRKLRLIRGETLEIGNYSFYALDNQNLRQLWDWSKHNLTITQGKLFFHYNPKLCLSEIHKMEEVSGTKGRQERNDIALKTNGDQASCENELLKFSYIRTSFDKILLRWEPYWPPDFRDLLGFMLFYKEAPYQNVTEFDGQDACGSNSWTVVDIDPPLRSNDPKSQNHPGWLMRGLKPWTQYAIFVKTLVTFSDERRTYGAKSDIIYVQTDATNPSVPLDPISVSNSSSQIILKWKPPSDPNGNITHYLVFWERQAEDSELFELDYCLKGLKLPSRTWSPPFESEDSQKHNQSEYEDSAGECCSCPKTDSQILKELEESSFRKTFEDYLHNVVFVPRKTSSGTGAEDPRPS
Sequence of Insulin receptor (Homo sapiens) (P06213 763-1382 limits assumed): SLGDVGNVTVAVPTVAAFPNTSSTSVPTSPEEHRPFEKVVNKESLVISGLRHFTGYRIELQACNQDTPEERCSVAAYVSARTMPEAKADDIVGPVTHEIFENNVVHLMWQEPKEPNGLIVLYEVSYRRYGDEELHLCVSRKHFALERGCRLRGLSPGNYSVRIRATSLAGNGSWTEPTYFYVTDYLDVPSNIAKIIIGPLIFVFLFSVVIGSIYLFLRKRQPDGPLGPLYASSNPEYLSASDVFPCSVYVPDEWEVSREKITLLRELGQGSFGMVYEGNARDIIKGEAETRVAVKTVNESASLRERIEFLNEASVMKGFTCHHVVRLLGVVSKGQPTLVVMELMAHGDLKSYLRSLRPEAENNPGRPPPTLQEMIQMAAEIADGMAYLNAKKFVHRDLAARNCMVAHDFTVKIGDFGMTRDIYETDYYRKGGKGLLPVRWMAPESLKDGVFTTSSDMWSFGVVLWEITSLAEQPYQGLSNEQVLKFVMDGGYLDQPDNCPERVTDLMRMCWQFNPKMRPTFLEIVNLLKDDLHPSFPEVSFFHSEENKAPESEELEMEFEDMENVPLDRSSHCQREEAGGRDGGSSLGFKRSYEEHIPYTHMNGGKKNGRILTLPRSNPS

[9] = molecular target: Misshapen-like kinase 1 (Homo sapiens) (UniProt Q8N4C8); experiment: Inhibition of MINK1 assessed as residual activity at 1 uM
Sequence of Misshapen-like kinase 1 (Homo sapiens) (Q8N4C8 whole entry, looked up, canonical isoform): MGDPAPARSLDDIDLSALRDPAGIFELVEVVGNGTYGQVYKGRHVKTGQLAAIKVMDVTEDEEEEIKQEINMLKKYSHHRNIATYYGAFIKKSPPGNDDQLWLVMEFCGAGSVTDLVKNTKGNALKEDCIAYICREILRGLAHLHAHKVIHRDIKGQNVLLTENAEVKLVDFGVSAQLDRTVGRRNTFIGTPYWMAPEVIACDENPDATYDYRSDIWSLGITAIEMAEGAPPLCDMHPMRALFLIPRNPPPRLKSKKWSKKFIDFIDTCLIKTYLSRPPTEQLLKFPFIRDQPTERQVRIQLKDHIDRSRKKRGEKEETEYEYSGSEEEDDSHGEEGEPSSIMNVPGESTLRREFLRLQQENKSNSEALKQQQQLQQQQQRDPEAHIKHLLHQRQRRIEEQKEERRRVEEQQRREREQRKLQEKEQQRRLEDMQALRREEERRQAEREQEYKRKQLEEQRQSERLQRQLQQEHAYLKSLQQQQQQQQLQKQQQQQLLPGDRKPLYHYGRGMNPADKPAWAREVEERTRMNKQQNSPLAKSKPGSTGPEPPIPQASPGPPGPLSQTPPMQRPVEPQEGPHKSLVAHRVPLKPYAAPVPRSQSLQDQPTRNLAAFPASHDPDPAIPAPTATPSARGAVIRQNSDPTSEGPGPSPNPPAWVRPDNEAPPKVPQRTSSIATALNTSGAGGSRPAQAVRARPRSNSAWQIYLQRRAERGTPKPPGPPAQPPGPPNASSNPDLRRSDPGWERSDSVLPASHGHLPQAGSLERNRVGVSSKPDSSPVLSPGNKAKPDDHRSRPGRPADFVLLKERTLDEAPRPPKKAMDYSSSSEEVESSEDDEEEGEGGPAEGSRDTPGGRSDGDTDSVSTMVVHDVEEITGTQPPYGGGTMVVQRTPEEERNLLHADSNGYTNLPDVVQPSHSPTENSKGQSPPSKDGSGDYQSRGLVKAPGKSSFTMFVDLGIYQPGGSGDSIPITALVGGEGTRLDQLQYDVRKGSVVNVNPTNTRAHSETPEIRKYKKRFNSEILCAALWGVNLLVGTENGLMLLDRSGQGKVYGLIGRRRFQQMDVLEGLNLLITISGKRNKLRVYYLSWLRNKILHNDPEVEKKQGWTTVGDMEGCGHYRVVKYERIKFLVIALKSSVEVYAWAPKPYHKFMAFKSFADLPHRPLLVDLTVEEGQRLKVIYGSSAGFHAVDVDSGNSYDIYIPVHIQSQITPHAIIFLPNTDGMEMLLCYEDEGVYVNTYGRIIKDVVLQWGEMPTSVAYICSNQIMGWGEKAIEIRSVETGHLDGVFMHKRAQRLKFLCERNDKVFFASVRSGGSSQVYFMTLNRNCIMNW

[10] = molecular target: Misshapen-like kinase 1 (Homo sapiens) (UniProt Q8N4C8); experiment: Inhibition of MINK1 assessed as residual activity at 10 uM
[11] = molecular target: T1, Phosphatidylinositol 4,5-bisphosphate 3-kinase catalytic subunit alpha isoform (Homo sapiens, UniProt P42336, H1047R); experiment: Inhibition of PI3K […] H1047R mutant-mediated PKB phosphorylation at Ser473 in human HCT116 cells after 15 mins by immunoblot analysis; assay type: cell-based, HCT-116
T1 sequence (P42336 whole entry H1047R, canonical isoform): as the sequence (P42336 whole entry E545K, canonical isoform) above, with K545E, H1047R counted along it
Procedure, shortened: (§1)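 HCT-116 cells in MEM alpha with 10% FBS and penicillin/streptomycin, seeded, grown 1 day, then starved overnight serum-free. Inhibitor in DMSO (0.1% final) at varying concentrations for 15 min, then 500 nM insulin for 5 min. Lysates immunoblotted for phospho-PKB at Ser473 or Thr308.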

[12] = molecular target: T1, Phosphatidylinositol 4,5-bisphosphate 3-kinase catalytic subunit alpha isoform; experiment: Inhibition of PI3K […] H1047R mutant-mediated PKB phosphorylation at Thr308 in human HCT116 cells after 15 mins by immunoblot analysis; assay type: cell-based, HCT-116; procedure, shortened: as §1
[13] = Terminal half life in CD1 mouse at 10 mg/kg, ip; assay type: ADME, organism-based; set-up: dose 10 mg/kg, route intraperitoneal; settings: in vivo, read-out: beta t1/2 (converted)
Procedure, shortened: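 Age-matched specific pathogen-free male CD-1 mice; single 10 mg/kg i.p. dose in 5% DMSO, 45% PEG-400, 20% 2-hydroxypropyl-β-cyclodextrin, 30% water. Blood sampled at multiple times post-dose; plasma taken after centrifugation (10 min, 6000 rpm, 20 °C). Plasma analysed by LC-MS/MS; parameters from non-compartmental analysis.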

HCT-116 = experiment: Antitumor activity against human HCT116 cells xenografted in Rag1knockout mouse assessed as tumor growth delay at 40 mg/kg, ip QD measured on day 7 relative to untreated control; assay type: functional; settings: route intraperitoneal
Procedure, shortened: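 Male Rag1−/− mice (age-matched, SPF) inoculated s.c. with 5 × 10⁶ HCT-116 cells in PBS. Dosing started at ~150 mm³ tumours: q.d. i.p. in 7.5% DMSO, 42.5% PEG-400, 20% 2-hydroxypropyl-β-cyclodextrin, 30% water; controls received vehicle. Volume = (L × w²) × π/6, measured three times weekly; bodyweight daily. Treatment stopped if mean weight loss >15%; 1-way ANOVA with Holm–Sidak.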

SK-OV-3 = experiment: Antitumor activity against human SKOV3 cells xenografted in nude NIH3 mouse assessed as tumor growth delay at 30 mg/kg, ip QD administered for 14 days relative to untreated control; assay type: functional; settings: SK-OV-3, ip, 336 h, route intraperitoneal, read-out: GI
Procedure, shortened: (§2)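 Female NIH III nude mice (age-matched, SPF) inoculated s.c. with 5 × 10⁶ SK-OV-3 cells in PBS. Dosing from ~150 mm³ tumours, 30 mg/kg i.p. q.d. for 14 days in 7.5% DMSO/42.5% PEG-400/20% 2-hydroxypropyl-β-cyclodextrin/30% water; vehicle controls. Volume (L × w²) × π/6 three times weekly; bodyweight daily; culled above 20% weight loss; 1-way ANOVA, Holm–Sidak.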

Mus musculus = experiment: Toxicity in NIH3 mouse xenografted with human SKOV3 cells assessed as body weight loss at 30 mg/kg, ip QD administered for 14 days; assay type: organism-based, SK-OV-3; set-up: dose 30 mg/kg, route intraperitoneal; settings: in vivo, 336 h; procedure, shortened: as §2
[14] = molecular target: Serine/threonine-protein kinase mTOR (Homo sapiens, UniProt P42345); experiment: Inhibition of mTOR

- pIC50 [1]: 7.29
- pIC50 [2]: 9.10
- Activity [3]: 65%
- Activity [4]: 13%
- Activity [5]: 5%
- Activity [6]: 59%
- Activity [7]: 8%
- Activity [8]: 76%
- Activity [9]: 16%
- Activity [10]: 2%
- pIC50 [11]: 7.09
- pIC50 [12]: 7.31
- half-life [13]: 1.13 h
- pIC50 [14]: 6.63
Structure (SMILES): Cc1ccc([N+](=O)[O-])cc1S(=O)(=O)N(CCO)/N=C/c1cnn2ccc(C#N)cc12
- Activity (HCT-116): 43.8%
- inhibition in vivo at 30 mg/kg (SK-OV-3): 49.9%
- Activity (Mus musculus): 20%
